FXIa inh: human FXIa protease inhibitors, primary screen, biochemical, 1536-well; purified FXIa, Boc-Glu-Ala-Arg-AMC fluorogenic substrate; inhibition, % at 5 µM; 0.14% of 220,000 active; AID 798, 2007;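 active = inhibition of at least 40%; inactive = inhibition below 40%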;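 also: fluorescence of freed AMC excited at 355 nm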
thrombin 1536: human alpha-thrombin inhibitors, primary screen, counter-screen for coagulation protease inhibitor project, biochemical, 1536-well, fluorogenic AMC substrate | 0.26% of 220,000 active | inhibition, % at 5 µM | AID 1046, 2008 | Boc-VPR-AMC fluorogenic substrate cleavage | Prothrombin (Homo sapiens), P00734;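 active = inhibition at or above 40%; inactive = inhibition below 40%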
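System: Human alpha-thrombin protein | Medium: pH 7.5 Tris (50 mM) with NaCl 150 mM, Tween 20 0.05% | Times: Enzyme reaction carried out at room temperature | Detection: AMC fluorescence, 355/460 nm | Evaluation: Percent inhibition scaled between no-compound controls and no-enzyme blanks | Benchmarks: Enzyme without compound as high, wells lacking enzyme as low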
FXIIa inh: human FXIIa protease inhibitors, primary screen, biochemical, 1536-well | Coagulation factor XII (Homo sapiens), P00748 | purified FXIIa, Boc-QGR-AMC fluorogenic substrate, 2 h | inhibition, % at 5 µM | 0.3% of 220,000 active | AID 800, 2007; in the data active = inhibition above about 40%
Furin inh: human furin inhibitors, primary screen, biochemical, fluorescence intensity; P09958; purified furin, fluorogenic substrate cleavage; inhibition, % at 20 µM or 30 µM; 0.061% of 220,000 active; in the data active = inhibition above about 25%
hK5 inh: human KLK5 protease inhibitors, primary screen, biochemical, 1536-well. 0.59% of 210,000 active. inhibition, % at 5 µM. recombinant hK5, fluorogenic AMC substrate cleavage. Kallikrein-5 (Homo sapiens), Q9Y337. AID 873, 2007;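 active = inhibition of 40% or more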
Numbers stand for hits; i = inactive; nt = no result shown. Rows were chosen to be rich in hits. Some 1.1% of all compounds tested hit in one or more screens of this group.

SMILES | FXIa inh | thrombin 1536 | FXIIa inh | Furin inh | hK5 inh
COc1cc(N)c(Cl)cc1NC(=O)c1ccccc1 | i | i | i | i | i
C=CCSc1nnc(NC(=O)c2cccc(S(=O)(=O)N(C)c3ccccc3)c2)s1 | i | i | i | i | i
Cc1sc(NC(=O)CN(C)C2CCCCC2)nc1-c1ccc2c(c1)CCN2S(=O)(=O)c1ccccc1 | i | i | i | i | 42.6
COC(=O)c1cccc(NC(=O)Nc2ccc(Cl)cc2Cl)c1 | i | i | i | i | 42
COc1ccc(-c2nc(SC)n(C(=O)c3ccco3)n2)cc1 | i | 80.3 | i | i | i
COC(=O)CSc1nnnn1-c1ccccc1 | i | i | i | i | i
Cc1ccc(NC(=S)NCCc2ccccc2)nc1 | 53.9 | i | i | i | i
CCOC(=O)c1ccc(NC(=O)N2CCN(C(=O)c3ccco3)CC2)cc1 | i | i | i | i | i
O=C(CSc1ncn[nH]1)Nc1ccc(Cl)c(S(=O)(=O)N2CCOCC2)c1 | i | i | i | i | i
NNC(=O)c1ccc(CSc2nc3ccccc3s2)cc1 | i | i | 48.6 | i | i
CCOc1ccccc1-n1nnnc1SCC(=O)OC | i | i | i | i | i
COC1CCCN(Cc2cn(C)nc2-c2ccc(Oc3ccccc3)cc2)C1 (stereo unspecified) | i | i | i | i | nt
N#Cc1cnn2c3c(cnc12)C(=O)N1CCc2ccccc2C1C3 (stereo unspecified) | i | i | i | i | i
O=C(COC(=O)CCOc1ccccc1)Nc1ccc(Cl)cn1 | i | 48.2 | i | i | i
N/C(=N/OC(=O)c1ccccc1Cl)c1ncc([N+](=O)[O-])s1 | i | i | i | i | i
CCCc1nc2n[nH]c(N)c2c2c1CCCC2 | i | i | i | i | i
O=C1NC2(CCCCC2)C(=O)N1Cc1cccc(C(F)(F)F)c1 | i | i | i | i | i
Clc1cc2c(nn1)Nc1ccccc1S2 | i | i | i | i | i
CC(=O)Nc1ccc(S(=O)(=O)NCCNc2ccccc2[N+](=O)[O-])cc1 | i | i | 98.8 | i | i
Cc1ccc(S(=O)(=O)N2CCN(Cc3cc(C(C)C)ccc3O)CC2)cc1 | i | i | 43 | i | i
Cc1cc(C(F)(F)F)c(C#N)c(SCC(=O)NC(C)(C)C)n1 | i | i | i | i | 41.8
CCOC(=O)c1cc(-c2ccccc2)sc1NC(=O)CN1C(=O)NC(CC)(c2ccccc2)C1=O (stereo unspecified) | i | i | i | i | 40.0
Cc1cc(C)c(NC(=S)NCC2CCN(C(C)c3ccccc3)C2)c(C)c1 (stereo unspecified) | i | i | i | i | nt
Cc1nc(SCC(=O)NC(=O)NC(C)(C)C)nc(C)c1C | i | i | i | i | i
O=C(Nc1ccc(Cl)cc1)Nc1ccccc1C(=O)NCc1ccco1 | 103.8 | i | i | i | 51.1
SMILES | FXIa inh | thrombin 1536 | FXIIa inh | Furin inh | hK5 inh
OC(CNc1ccccc1)COc1ccc(OCC(O)CNc2ccccc2)cc1 (stereo unspecified) | i | i | i | i | 58
NS(=O)(=O)c1ccc(NC(=O)Nc2ccc(Cl)cc2)cc1 | i | i | i | i | 44.4
Cc1cc(C)n2nc(S(=O)(=O)N(C)c3ccccc3)nc2n1 | i | i | i | i | 54.9
CSc1nc(S(=O)(=O)c2ccccc2)c(Cl)s1 | i | i | i | i | i
CCOC(=O)Cc1csc(NC(=O)CC(C)(C)CC(=O)O)n1 | 59.1 | i | i | i | 50.0
N/C(=N\S(=O)(=O)c1ccccc1)c1ccc([N+](=O)[O-])cc1 | i | 47.7 | i | i | i
S=C1Nc2ccccc2Sc2ccc(Cl)cc21 | i | i | i | i | 67.1
NC(=O)c1c(NC(=O)C2CCCO2)sc2c1CCC2 (stereo unspecified) | i | i | 50.4 | i | i
COc1ccc(C2=NCCn3cccc32)c(OC)c1 | i | i | i | i | 40.7
CCCOc1ccc(C2NC(=O)NC2=O)cc1 (stereo unspecified) | i | i | i | 26.7 | i
COc1cccc(C(=O)NNC2OC(CO)C(O)C2O)c1 (stereo unspecified) | i | i | i | i | i
COc1cc(Cl)c(C)cc1NC(=O)CSc1ccc(C)cc1 | i | i | i | i | i
COc1ccc(NC(=O)C(Cl)=C(Cl)Cl)cn1 | i | i | i | i | 103
O=C(COC(=O)CCc1ccccc1)Nc1ncc(Cl)cc1Cl | i | 41.7 | i | i | i
Cn1nc(NC(=O)CC(C)(C)CC(=O)O)c2ccccc21 | i | i | i | i | i

Compound activity: PubChem BioAssay, several laboratories
